# Published values of several laboratories.
# Protocols differ between the studies behind these lines.
# Target: Dual specificity testis-specific protein kinase 1 (TESK1, Homo sapiens, UniProt Q15569)
SMILES,observed,mode,technique,concentration,quantity,result
COc1cc(/C=C/C(=O)CC(=O)/C=C/c2ccc(O)c(OC)c2)ccc1O,enzyme activity,inhibitor,,1 µM,activity vs control,101%
Cc1ccc(C(=O)Nc2ccc(CN3CCN(C)CC3)c(C(F)(F)F)c2)cc1C#Cc1cnc2cccnn12,enzyme activity,inhibitor,,23.5 nM,remaining activity,100%
O=C1CCc2cc(Nc3cc(OC4CCOCC4)c([N+](=O)[O-])cc3Cl)ccc2N1,cell-free assay,,competition with immobilised ligand,1 µM,remaining binding,92%
COc1cc(Nc2cnc(C#N)c(O[C@H](C)CN(C)C)n2)ncc1-c1cnn(C)c1,enzyme activity,inhibitor,radiometric,1 µM,remaining activity,110%
Nc1ncnc2occ(-c3ccc(NC(=O)Nc4cc(C(F)(F)F)ccc4F)cc3)c12,cell-free assay,inhibitor,,20 µM,remaining signal,7.4%
Cc1sc(C(=O)NC2COC2)cc1-n1cc(NC(=O)Nc2c(F)cccc2Cl)cn1,enzyme activity,inhibitor,,10 µM,remaining activity,88%
CC(C)(O)[C@H]1CC[C@H](Nc2ccc3ncc(-c4cccc(C(F)(F)F)c4)n3n2)CC1,enzyme activity,inhibitor,,1 µM,remaining activity,83.5%
O=C(Nc1cnn(-c2csc(C(=O)NC3COC3)c2)c1)Nc1ccccc1Cl,enzyme activity,inhibitor,,5 µM,remaining activity,100%
c1ccc(N2CCN(Cc3nc4ccccc4[nH]3)CC2)nc1,binding,,competition with immobilised ligand,1 µM,remaining binding,97%
